ChEMBL document CHEMBL4177600, “Identification of novel PI3K inhibitors through a scaffold hopping strategy” (Bioorg Med Chem Lett, 2017)
In brackets after ≈: the same amount, converted by molar mass.

What was measured:
[1] = Tmax in BALB-C mouse at 10 mg/kg, po by LC-MS/MS analysis; format: ADME, organism-based; details: in vivo
How it was run: (§1)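 BALB-C mice dosed IV in 10% NMP/50% PEG300/40% saline or PO in 10% NMP/90% PEG300. Plasma sampled at 6 (IV) or 8 (PO) time points and quantified by LC/MS/MS. Parameters come from a bicompartmental model fit; values are means of 3 independent samples. Plasma levels were compared with AKT-P EC50 from U2OS cells converted to ng/ml.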

[2] = Cmax in BALB-C mouse at 10 mg/kg, po by LC-MS/MS analysis; format: ADME, organism-based; set-up: dose 10 mg/kg, route oral; details: in vivo
How it was run: (§2)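 BALB-C mice dosed IV (10% NMP/50% PEG300/40% saline) or PO (10% NMP/90% PEG300). Plasma sampled at 6 (IV) or 8 (PO) time points; compound measured by LC/MS/MS. Parameters from bicompartmental model fit; each value is the mean of 3 independent samples.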

[3] = AUC (infinity) in BALB-C mouse at 10 mg/kg, po by LC-MS/MS analysis; format: ADME, organism-based; set-up: dose 10 mg/kg, time infinity, route oral; details: in vivo; how it was run: as §2
[4] = Oral bioavailability in BALB-C mouse at 10 mg/kg by LC-MS/MS analysis; format: ADME, organism-based; details: in vivo; how it was run: as §1
[5] = test system: Mus musculus; assay: Time at which plasma concentration stays above cellular EC50 for inhibition of AKT phosphorylation in BALB-C mouse at 10 mg/kg, po measured up to 24 hrs by LC-MS/MS analysis; format: organism-based; details: in vivo; how it was run: as §1
[6] = Half-life in BALB-C mouse at 3 mg/kg, iv by LC-MS/MS analysis; format: ADME, organism-based; details: in vivo; how it was run: as §2
[7] = Clearance in BALB-C mouse at 3 mg/kg, iv by LC-MS/MS analysis; format: ADME, organism-based; details: in vivo
How it was run: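 Mice (BALB-C) given IV dose in 10% NMP/50% PEG300/40% saline; plasma sampled at 6 times, levels by LC/MS/MS.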

[8] = AUC (infinity) in BALB-C mouse at 3 mg/kg, iv by LC-MS/MS analysis; format: ADME, organism-based; set-up: dose 3 mg/kg, time infinity, route intravenous; details: in vivo; how it was run: as §2
[9] = Cmax in BALB-C mouse at 9 mg/kg, po by LC-MS/MS analysis; format: ADME, organism-based; set-up: dose 9 mg/kg, route oral; details: in vivo; how it was run: as §2
[10] = test system: Mus musculus; assay: Clearance in BALB-C mouse at 3 mg/kg, iv by LC-MS/MS analysis relative to hepatic blood flow; format: ADME, organism-based; details: in vivo
[11] = test system: U2OS; assay: Inhibition of AKT phosphorylation in human U2OS cells
[12] = test system: Mus musculus; assay: Time at which plasma concentration stays above cellular EC50 for inhibition of AKT phosphorylation in BALB-C mouse at 9 mg/kg, po measured up to 8 hrs by LC-MS/MS analysis; details: in vivo
[13] = Cmax in BALB-C mouse at 5 mg/kg, po by LC-MS/MS analysis; format: ADME, organism-based; set-up: dose 5 mg/kg, route oral; details: in vivo; how it was run: as §2
[14] = AUC (infinity) in BALB-C mouse at 5 mg/kg, po by LC-MS/MS analysis; format: ADME, organism-based; set-up: dose 5 mg/kg, route oral, time infinity; details: in vivo; how it was run: as §2
[15] = Half-life in BALB-C mouse at 5 mg/kg, po by LC-MS/MS analysis; format: ADME, organism-based; details: in vivo; how it was run: as §2
[16] = Oral bioavailability in BALB-C mouse at 5 mg/kg by LC-MS/MS analysis; format: ADME, organism-based; details: in vivo; how it was run: as §1
[17] = test system: U2OS; assay: Inhibition of AKT phosphorylation in human U2OS cells; remark: listed apart in the source

Question: For `CS(=O)(=O)N1CCN(Cc2nc3c(N4CCOCC4)nc(-c4cnc(N)nc4)cn3n2)CC1`, which Tmax [1] is on record?
Answer: Its Tmax is 1 h.

Question: And the Cmax [2]?
Answer: The Cmax was 674 ng/mL.

Question: What about the AUC(0-inf) [3] of the same molecule?
Answer: The AUC(0-inf) was 4690 ng·h/mL.

Question: And the bioavailability [4]?
Answer: Its bioavailability is 88%.

Question: What about the Time [5] of the same molecule?
Answer: The Time was over 12 h.

Question: For `CS(=O)(=O)N1CCN(Cc2cc3c(N4CCOCC4)nc(-c4cnc(N)nc4)cn3n2)CC1`, which half-life [6] is on record?
Answer: The half-life was 0.51 h.

Question: And the clearance [7]?
Answer: The clearance was 10.8 mL/min/kg.

Question: And the AUC(0-inf) [8]?
Answer: The AUC(0-inf) was 5820 ng·h/mL.

Question: And the Cmax [9]?
Answer: The Cmax was 938 ng/mL.

Question: And the CL [10]?
Answer: Its CL is under 50%.

Question: And the EC50 [11]?
Answer: Its EC50 is 0.01444 µg/mL (≈ 0.0305 µM).

Question: And the Time [12]?
Answer: Its Time is over 8 h.

Question: For `CS(=O)(=O)N1CCN(Cc2nc3c(N4CCOCC4)nc(-c4cnc(N)nc4)c(Cl)n3n2)CC1`, which Cmax [13] is on record?
Answer: The Cmax was 1050 ng/mL.

Question: And the AUC(0-inf) [14]?
Answer: Its AUC(0-inf) is 5650 ng·h/mL.

Question: What about the half-life [15] of the same molecule?
Answer: The half-life was 2.7 h.

Question: What about the bioavailability [16] of the same molecule?
Answer: Its bioavailability is 73.1%.

Question: What about the EC50 [17] of the same molecule?
Answer: The EC50 was 0.03491 µg/mL (≈ 0.0686 µM).
